In ChEMBL document CHEMBL2385072, “Development of oleanane-type triterpenes as a new class of HCV entry inhibitors” (J Med Chem, 2013):
Active and inactive are the calls of the source. No cut-off for these calls is given here.

Experiments:
[1] = system: Hepatitis C virus; test: Antiviral activity against pseudo HCV infected in human 293T cells assessed as inhibition of HCV pseudo particles entry at 5 uM after 72 hrs by luciferase reporter gene assay; format: functional, Hepacivirus hominis; conditions: HEK-293T
[2] = system: Hepatitis C virus; test: Antiviral activity against pseudo HCV infected in human 293T cells assessed as inhibition of HCV pseudo particles entry at 10 uM after 72 hrs by luciferase reporter gene assay; format: functional, Hepacivirus hominis; conditions: HEK-293T
[3] = system: Vesicular stomatitis virus; test: Antiviral activity against pseudo VSV infected in human 293T cells assessed as inhibition of vesicular stromatis G protein pseudo particles entry at 1 uM after 72 hrs by luciferase reporter gene assay; format: functional; conditions: HEK-293T
[4] = system: Hepacivirus hominis; test: Binding affinity to HCV envelope protein E2 protein by SPR method
How it was run: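 E2 loaded on streptavidin-coated biosensors and exposed to compound at 3.125–100 μM to obtain binding curves and K_D. Competition was also tested as E2 binding to a biotin-labelled compound chip in the presence of free compound at varied doses.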

[5] = system: Vesicular stomatitis virus; test: Antiviral activity against pseudo VSV infected in human 293T cells assessed as inhibition of vesicular stromatis G protein pseudo particles entry at 5 uM after 72 hrs by luciferase reporter gene assay; format: functional; conditions: HEK-293T
[6] = system: Hepatitis C virus; test: Antiviral activity against pseudo HCV infected in human Huh7 cells assessed as inhibition of HCV pseudo particles entry at 10 uM incubated for 3 hrs; format: functional, organism-based; conditions: Hepacivirus hominis, Huh-7
How it was run: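 Prebinding: Huh7 cells exposed to HCVpp plus 10 μM compound at 4 °C for 3 h, washed free of virus and compound, then cultured 72 h at 37 °C. Normalized to 0.5% DMSO. CD81 antibody 5 nM as control.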

[7] = system: Hepacivirus hominis; test: Binding affinity to HCV envelope protein E2 protein by pull down assay
How it was run: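 Biotin-labelled probe incubated with lysate of HCVpp-packaging cells and captured on streptavidin agarose. Free biotin and unlabelled compound served as parallel probes. For competition, excess free compound was added to the lysate. Bound E2 was detected.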

[8] = system: Hepatitis C virus; test: Antiviral activity against pseudo HCV infected in human Huh7 cells assessed as inhibition of HCV pseudo particles entry at 10 uM after 72 hrs; format: functional, organism-based; conditions: Hepacivirus hominis, Huh-7
How it was run: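 Co-treatment: Huh7 cells infected with HCVpp (or VSVpp) with 10 μM compound present throughout, 72 h at 37 °C. Normalized to 0.5% DMSO (final). CD81 antibody (5 nM) was the positive control and an unrelated compound the negative control. Luciferase read-out.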

[9] = system: Hepatitis C virus; test: Antiviral activity against pseudo HCV infected in human 293T cells assessed as inhibition of HCV pseudo particles entry after 72 hrs by luciferase reporter gene assay; format: functional, organism-based, Hepacivirus hominis
How it was run: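 HCVpp (HCV E1/E2 on Env/Vpr-deficient HIV luciferase vector, made in 293T by cotransfection, harvested 72 h) added to 5×10^3 Huh-7 cells/well with compound at final 1 or 5 μM in 1% DMSO; 72 h, 37 °C; luciferase read. Inhibition = 100 − % of DMSO control after uninfected-well background subtraction; VSVpp run in parallel; duplicate, ≥3 experiments.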

[10] = system: Hepatitis C virus; test: Antiviral activity against pseudo HCV infected in human Huh7 cells assessed as inhibition of HCV pseudo particles entry at 10 uM incubated for 3 hrs prior to compound addition measured after 72 hrs; format: functional, organism-based; conditions: Hepacivirus hominis, Huh-7
How it was run: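 Post-binding/pre-entry: Huh7 cells incubated with HCVpp at 4 °C for 3 h, washed, then treated with 10 μM compound at 37 °C for 72 h. Normalized to 0.5% DMSO. CD81 antibody 5 nM as control.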

[11] = system: Hepatitis C virus; test: Antiviral activity against pseudo HCV infected in human 293T cells assessed as inhibition of HCV pseudo particles entry at 1 uM after 72 hrs by luciferase reporter gene assay; format: functional, Hepacivirus hominis; conditions: HEK-293T
[12] = system: Hepatitis C virus; test: Antiviral activity against pseudo HCV infected in human Huh7 cells at 10 uM after 72 hrs; format: functional, organism-based; conditions: Hepacivirus hominis, Huh-7
How it was run: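 Post-entry: Huh7 cells infected with HCVpp at 37 °C for 6 h, washed, then treated with 10 μM compound at 37 °C for 72 h. Normalized to 0.5% DMSO. CD81 antibody 5 nM as control.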

[13] = Inhibition of HCV envelope protein E2 protein interaction with CD81 receptor (unknown origin) by BIAcore assay; set-up: species or system Hepacivirus hominis
How it was run: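 BIAcore: E2 immobilized on a streptavidin sensor via SA–biotin and exposed to CD81 at 40.9–654.5 nM to fit K_D. CD81 was also tested together with compound.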

[14] = system: Hepatitis C virus; test: Antiviral activity against pseudo HCV infected in human Huh7 cells assessed as inhibition of HCV pseudo particles entry at 10 uM incubated for 3 hrs prior to virus addition measured after 72 hrs; format: functional, organism-based; conditions: Hepacivirus hominis, Huh-7
How it was run: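 Pretreatment: Huh7 cells exposed to 10 μM compound for 3 h at 37 °C, washed, then infected with HCVpp for 72 h at 37 °C. Normalized to 0.5% DMSO. CD81 antibody 5 nM as control.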

SMILES: CC1(C)CC[C@]2(C(=O)O)[C@H](O)C[C@]3(C)C(=CC[C@@H]4[C@@]5(C)CC[C@H](O)C(C)(C)[C@@H]5CC[C@]43C)[C@H]2C1 [ECHINOCYSTIC ACID]
- inhibition at 5 µM [1]: 77.7%
- inhibition at 10 µM [2]: 90%
- inhibition at 1 µM [3]: 7.2%
- Activity [4]: Dose-dependent effect
- inhibition at 5 µM [5]: 9%
- inhibition [6]: Active
- Activity [7]: Active
- inhibition [8]: Active
- IC50 [9]: 1.4 µM
- inhibition [10]: Active
- inhibition at 1 µM [11]: 27.5%
- Activity [12]: inactive
- Kd [13]: 24 µM
- inhibition [14]: Active
